Bioassay records from PubChem BioAssay.
Rows were chosen to be rich in hits. Some 2% of all compounds tested hit in one or more screens of this group.
Rpn11 block: Rpn11 (PSMD14) deubiquitinase inhibitors, primary screen, biochemical, fluorescence polarization, uHTS; 26S proteasome non-ATPase regulatory subunit 14 (Homo sapiens), O00487; human 26S proteasome, Ub4-pepOG fluorescence polarization; 20S core pre-blocked with epoxomicin; inhibition, % at 20 µM; actives 0.59% (n = 360,000); AID 588493, 2011;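 active = inhibition at 20 µM, scaled to each plate's controls, above about 33%, limit read from the data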
STEP block: STEP phosphatase inhibitors, primary screen, biochemical, fluorescence intensity, uHTS | Tyrosine-protein phosphatase non-receptor type 5 (Homo sapiens), P54829 | actives 0.25% (n = 360,000) | recombinant STEP, OMFP fluorogenic substrate | inhibition, % at 20 µM;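 active = inhibition at 20 µM, scaled per plate between control wells, above about 37%, limit read from the data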;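 also: 0% = DMSO with enzyme and substrate and 100% = substrate only without enzyme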
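Material: STEP (striatal-enriched tyrosine phosphatase) enzyme, cell-free; Compound dosing: 20 µM single dose in 1% DMSO; Technique: fluorescence read at 480 nm ex / 540 nm em; Times: reaction 20 min, ambient temperature; Medium: 50 mM Bis-Tris pH 6.0 with 2.5 mM DTT and 0.005% Tween 20; Also added: OMFP at 25 µM.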
Scp1 inh: Scp-1 phosphatase inhibitors, primary screen, biochemical, colorimetric, uHTS. actives 0.88% (n = 340,000). Recombinant Scp1, phosphopeptide, malachite green phosphate absorbance. AID 493091, 2011. inhibition, % at 20 µM;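 active = inhibition above about 50% at 20 µM, limit read from the data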;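 also: plate controls were DMSO wells with enzyme for no effect and wells lacking enzyme for full effect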
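System: truncated SCP-1 phosphatase (76-261aa); medium: Tris acetate buffer pH 5.5 with MgCl2 and Tween-20; incubation: 45 min room-temperature reaction, 5 min colour, 30 min stabiliser; compound: single 20 µM dose, 1% DMSO; reagent: Phosphorylated 17-residue peptide substrate; read-out: % inhibition at 20 µM; technique: colorimetric free-phosphate detection, absorbance 630 nm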
LMPTP block: LMPTP phosphatase inhibitors, primary screen, biochemical, fluorescence intensity, uHTS | Low molecular weight phosphotyrosine protein phosphatase (Homo sapiens), P24666 | recombinant LMPTP-A, OMFP fluorogenic substrate | inhibition, % at 20 µM | actives 0.22% (n = 360,000) | AID 651560, 2012;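 active = compounds that cut the enzyme signal by at least half of the control window in the single-dose screen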;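 also: plate controls were DMSO wells with enzyme plus substrate for no effect and substrate without enzyme for full effect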
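Test system – LMPTP-A phosphatase enzyme · Quantity – 0.625 nM LMPTP-A final · Reagent – OMFP substrate, 400 µM final · Dosing – one test concentration per compound, 20 µM, with 3% DMSO overall · Timing – 50 min enzyme reaction at room temperature, protected from light · Detection – fluorescence intensity · Controls – substrate-only low control, DMSO enzyme-plus-substrate high control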
DNMT1 block: human DNMT1 methyltransferase inhibitors, primary screen, biochemical, molecular beacon, fluorescence, HinP1I cleavage, uHTS; actives 0.83% (n = 360,000); DNA (cytosine-5)-methyltransferase 1 (Homo sapiens), P26358; inhibition (reported as % activation of signal), % at 10 µM; in the data active = inhibition above about 50%
Rpn11 inh conf: Rpn11 (PSMD14) deubiquitinase inhibitors, confirmation, biochemical, fluorescence polarization, single concentration; shares compounds with Rpn11 block; purified human 26S proteasome, Ub4-pepOG fluorescence polarization; proteasome pretreated with epoxomicin; inhibition, % at 20 µM; actives 29% (n = 1,900); AID 602318, 2012
MMP-2 inh: MMP-2 enzyme inhibition, confirmation, counter-screen for RPN11 inhibitor project, biochemical, fluorescence, single concentration; shares compounds with Rpn11 block; recombinant MMP-2, FRET peptide cleavage fluorescence; inhibition, % at 20 µM; actives 4% (n = 1,900);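 also: human MMP-2 activated beforehand with APMA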
Thrombin FP: bovine thrombin protease inhibition, confirmation, counter-screen for Rpn11 inhibitor project, biochemical, fluorescence polarization, single concentration; shares compounds with Rpn11 block; bovine thrombin cleavage of Ub4-pepOG; inhibition, % at 20 µM; actives 13% (n = 1,900); AID 602333, 2012;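 active = mean inhibition at least 40% at 20 µM, or signal 3 deviations below plate average, so some actives read negative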;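 also: plate controls were thrombin with DMSO for no effect and buffer wells lacking thrombin for full effect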
The depositor's hits bear a star; / = not tested or not shown; + = active, no number. Rule as the data show it, unless noted: active = inhibition above about 40%; inactive = the rest.

SMILES	Rpn11 block	STEP block	Scp1 inh	LMPTP block	DNMT1 block	Rpn11 inh conf	MMP-2 inh	Thrombin FP
CCn1c(O)c2ccc(C(=O)N=NC(=O)c3ccccc3)cc2c1O	-2.7	-0.3	-2.4	-1.0	1.1	/	/	/
O=C(NCc1ccccn1)c1cccc(S(=O)(=O)Nc2ccccc2Cl)c1	-2.4	2.5	-7.2	-1.2	4.9	/	/	/
COc1cc(NC2=Nc3cccc4cccc2c34)cc(OC)c1OC	41.8*	3.5	2.9	2.5	-3.2	39.5	16.1	24.1
O=C(COC(=O)Cc1ccsc1)Nc1ccc(S(=O)(=O)N2CCOCC2)cc1	-1.4	-1.4	-3.7	-1.0	3.6	/	/	/
COc1ccccc1Cc1c(-c2ccc(Cl)cc2)nc2ccc(Br)cn12	41.2*	-1.1	/	3.7	35.6	40.5*	-0.5	50.8*
O=C1C(=Cc2cn(-c3ccccc3)nc2-c2ccc(OCc3ccccc3F)cc2)SC(=S)N1CCS(=O)(=O)O	82.9*	7.3	/	88.7*	37.4	103.3*	57.8*	163.3*
Cc1nn2c(N3CCCC3)c3c(nc2c1-c1ccccc1)CCC3	110.4*	-0.8	-3.5	3.0	-1.9	27.5	-8.8	5.5
Cc1cc(C)n2nc(SCC(=O)N3CC(C)CC(C)C3)nc2n1 (stereo unspecified)	2.1	0.6	0.0	-1.2	4.3	/	/	/
Cc1nnc(N/N=C\c2ccc(-c3ccccc3[N+](=O)[O-])o2)n1N	64.7*	1.5	-5.1	1.6	-10.9	0.0	-37.4	-3.3
CC1Sc2ccc(S(=O)(=O)N3CCC(C(=O)N4CCN(C)CC4)CC3)cc2NC1=O (stereo unspecified)	11.1	-0.7	2.9	0.4	-0.6	/	/	/
CCc1ccc(/C=C2/SC(=S)N(CCC(=O)Nc3ccc(C(=O)O)cc3)C2=O)cc1	114.1*	25.8	/	62.0*	10.9	42.9*	3.5	32.7
CC(=O)c1ccccc1NC(=O)Cn1c(=O)cnc2ccccc21	41.1*	1.4	1.2	-1.2	26.9	-8.6	2.7	12.2
Cc1ccc2c(C)nc(/N=C(\N)NC(=O)N3c4ccccc4Sc4ccccc43)nc2c1	1.4	-2.6	26.7	2.8	-6.1	/	/	/
Cc1ccc(Cn2ncc3c(N4CCN(c5ccc(C)cc5)CC4)ncnc32)cc1	101.6*	-0.4	6.3	-0.8	-10.4	-2.8	10.9	4.0
Cn1c(=O)oc2cc(S(=O)(=O)N3CCN(c4ccccc4F)CC3)ccc21	48.1*	-2.0	2.7	-1.0	2.6	71.2*	-35.1	16.1
O=C(O)c1ccc(/C=C/c2nc3sc4c(c3c(=O)[nH]2)CCC4)cc1	73.2*	9.7	23.7	-0.1	9.8	90.8*	-57.1	40.0*
CC1CN(S(=O)(=O)c2cccc(C(=O)OC/C(O)=C(\C#N)c3nc4ccccc4[nH]3)c2)CC(C)O1 (stereo unspecified)	40.0*	2.3	1.6	1.6	-6.4	6.9	-9.6	4.0
CN(C)S(=O)(=O)c1cccc(C(=O)N2CCN(Cc3ccccc3)CC2)c1	109.2*	1.8	-2.2	-1.0	-2.0	-5.6	-12.0	-8.0
COC(=O)C(C)N1C(=O)S/C(=C\c2cc(C)n(-c3ccccn3)c2C)C1=O (stereo unspecified)	136.1*	1.0	-13.1	0.0	0.9	0.9	-24.9	0.8
O=C1NC[C@H](CCCCN2CCN(CCc3ccccc3)C(=O)C2=O)N(CCC2CCCCC2)C1=O	/	/	/	0.7	/	/	/	/
CC[n+]1ccc(/C=C2\Sc3ccccc3N2CCCS(=O)(=O)[O-])c2ccccc21	32.6*	-3.4	21.3	-0.8	-3.2	-2.8	-43.6	-12.2
CCOc1ccc2c(ccc(/C=C/c3cc(C)c4cccnc4c3O)[n+]2C)c1	111.8*	8.8	51.7*	75.8*	-20.7	102.2*	75.5*	39.7
CCN1/C(=C/c2ccc3cc(C)cc(C)c3[n+]2CC)Sc2cc(C)ccc21	169.5*	4.5	31.8	48.0*	-33.8	89.0*	-93.4	134.7*
NC(=O)NN=C1CCC(OCc2ccccc2)CC1CC(=O)O (stereo unspecified)	-11.2	0.1	/	-1.0	0.4	/	/	/
NC(=O)c1ccc(NC(=O)COC(=O)/C=C/c2cn(-c3ccccc3)nc2-c2cccnc2)cc1	50.4*	-1.7	3.7	0.5	-18.4	37.9	-12.4	18.0
SMILES	Rpn11 block	STEP block	Scp1 inh	LMPTP block	DNMT1 block	Rpn11 inh conf	MMP-2 inh	Thrombin FP
Cc1ccc(/C=C2\C(=O)ON=C2c2ccccc2)o1	-2.3	-1.7	-4.9	-0.6	1.0	/	/	/
Nc1c(N(Cc2ccco2)C(=O)COc2ccccc2F)c(=O)[nH]c(=O)n1Cc1ccccc1	-4.9	1.0	3.2	0.6	0.2	/	/	/
COc1ccc(-c2csc(/C(C#N)=C\c3ccc(OC)c([N+](=O)[O-])c3)n2)cc1	/	-0.5	-12.9	-0.1	3.6	/	/	/
CCCn1cnc2c(=O)oc3ccccc3c21	-2.7	-3.2	-4.8	-1.0	-2.3	/	/	/
CCOc1cc(/C=C2/N=C(C)C(C(=O)OC)=C2O)ccc1O	51.3*	-2.9	-10.6	0.1	1.9	32.0	-73.4	20.2
Nc1nc(N)c(N=Nc2ccc(S(N)(=O)=O)cc2)c(=O)[nH]1	-0.5	0.2	-7.7	7.4	-0.4	/	/	/
CCc1nnc(NC(=O)c2sc3nc4cc(C)ccc4cc3c2N)s1	71.1*	1.0	14.8	1.7	-8.1	25.9	-8.9	-70.0
C[C@H](O)C#Cc1ccc2c(c1)O[C@@H](CN(C)Cc1ccc(-c3ccccc3)cc1)[C@H](C)CN([C@@H](C)CO)S2(=O)=O	1.2	-2.5	/	2.6	-30.6	/	/	/
CC1CCCN(CC(=O)Nc2ccc(S(=O)(=O)N3C(C)CCCC3C)cc2)C1 (stereo unspecified)	-0.9	-2.4	/	-3.0	7.9	/	/	/
